# Apaf1 inhib – blocks human Apaf-1 apoptosome activity; O14727; reconstituted apoptosome caspase-3 activity, DEVD-Rh110 fluorescence; inhibition, % at 20 µM; 330,000 tested, 0.71% active; AID 489030; active = inhibition of at least 40% at 20 µM;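 note: plate controls were DMSO wells for no effect and DEVD-CHO caspase inhibitor wells for full effect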
#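 Material: biochemical Apaf-1 apoptosome reconstitution. Medium: Hepes buffer, pH 7.5. Also added: cytochrome c activation, bis-DEVD rhodamine 110 substrate. Timing: 30 min compound preincubation, 50 min activation, room temperature. Measured by: rhodamine 110 fluorescence at Ex 480/Em 540 nm.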
# Rin1 Abl inh – inhibitors of human Rin1-Abl protein interaction; P00519+Q13671; TR-FRET Rin1/Abl binding, biochemical; AID 588664; inhibition, % at 7.35 µM; 360,000 tested, 0.4% active; in the data active = inhibition above about 5%, passing the limit was not always enough
# SUMO HTRF inh – inhibitors of human SUMOylation (UBC9); HTRF SUMOylation assay, SAE1/SAE2 + UBC9, in vitro; inhibition, % at 35 µM; AID 2006; P63279; 290,000 tested, 0.36% active; in the data active = inhibition above about 50%, passing the limit was not always enough
# Target sequence (P63279 whole entry, looked up): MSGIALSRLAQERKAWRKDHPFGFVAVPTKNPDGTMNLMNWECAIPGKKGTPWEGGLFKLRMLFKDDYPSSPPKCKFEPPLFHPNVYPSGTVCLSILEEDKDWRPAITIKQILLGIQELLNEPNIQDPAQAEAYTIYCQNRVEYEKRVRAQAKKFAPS
# GSTO1 inh – counter-screen for RBBP9 inhibitors: inhibitors of human GSTO1 | P78417 | inhibition, % at 5.96 µM | recombinant GSTO1, activity-based probe fluorescence polarization | 300,000 tested, 1.1% active | AID 1974;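 active = inhibition above the campaign mean inhibition plus 3 SD, cut at about 35% in these data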;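 note: 0% = GSTO1-1 with DMSO and 100% = wells lacking GSTO1-1 enzyme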
# Target sequence (P78417 whole entry, looked up): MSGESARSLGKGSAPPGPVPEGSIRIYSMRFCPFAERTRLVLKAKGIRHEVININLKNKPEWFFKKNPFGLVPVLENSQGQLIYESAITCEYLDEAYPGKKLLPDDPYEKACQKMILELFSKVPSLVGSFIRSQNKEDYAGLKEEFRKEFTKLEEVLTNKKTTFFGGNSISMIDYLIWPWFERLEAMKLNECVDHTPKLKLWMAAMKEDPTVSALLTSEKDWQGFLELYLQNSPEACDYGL
# UBC13 inh – human UBC13 polyubiquitination inhibition. P61088. UBC13 polyubiquitin chain formation, TR-FRET. 330,000 tested, 0.47% active. inhibition, % at 20 µM; in the data active = inhibition above about 45%, passing the limit was not always enough
# PAD4 FP inh – blocks human protein arginine deiminase 4. recombinant PAD4, RCA probe fluorescence polarization. inhibition, % at 6.36 µM. Q9UM07. 330,000 tested, 0.41% active;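 active = percent inhibition above a cutoff equal to the mean of all tested compounds plus 3 SD, cut at about 15% in these data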;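 note: 0% = PAD4 with RCA probe and DMSO and 100% = probe without PAD4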
# Rin1 Abl conf – confirmation of inhibitors of human Rin1-Abl interaction; shares compounds with Rin1 Abl inh; TR-FRET Rin1-Abl binding, purified proteins; inhibition, % at 7.35 µM; 1,300 tested, 49% active; AID 602124
# GFP quench – GFP fluorescence interference artifact; shares compounds with Rin1 Abl inh; inhibitors/quenchers counterscreen; inhibition, % at 6.75 µM; 1,300 tested, 8.5% active;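 note: ABL1-eGFP fusion protein alone without its partner RIN1-SBP; 0% = protein with vehicle and 100% = wells lacking protein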
# GFP quench dose – GFP fluorescence interference dose response | IC50, µM | AID 602182 | 230 tested, under 10 active | GFP fluorescence interference/quenching counterscreen | shares compounds with Rin1 Abl inh; call rule not given here;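 note: ABL1-eGFP fusion protein alone without its RIN1 binding partner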
# An asterisk follows results filed as active; . = no result shown. Sampled rows, rich in hits. Any-hit rate of the full collection: about 2.2%. Cut-off read from the data, not from the text of the source, unless noted: active = inhibition above about 6.5%; inactive = the rest.
SMILES,Apaf1 inhib,Rin1 Abl inh,SUMO HTRF inh,GSTO1 inh,UBC13 inh,PAD4 FP inh,Rin1 Abl conf,GFP quench,others
COCc1ccc(CN2CCC(C(=O)Nc3cccc(-c4cscn4)c3)CC2)o1,-4,4,2,0,-2,1,.,.,
CCC(=O)Nc1ccc(-c2nnc(SCC(=O)Nc3nccs3)n2C)cc1,10,7.2*,0,3,0,5,5,1,
CC(=O)c1ccc(NC(=O)Nc2ccc(S(=O)(=O)N3CCCC3)cc2)cc1,6,15*,4,.,-11,.,11*,1,
COc1cccc(C2(O)CCN(C(=O)c3cccs3)CC2)c1,6,6.7*,-14,3,-2,-1,1,0,
O=C1[C@@H](Oc2ccccc2)[C@@H](c2ccccc2)N1c1cccnc1,.,13*,.,.,.,.,10*,-1,
COc1ccc(C(=O)NC(=S)Nc2cccnc2)cc1OC,8,8.9*,-1,4,-2,2,-2,-1,
O=C(Cc1ccc(NC2=NC3CS(=O)(=O)CC3S2)cc1)NCCc1ccccc1 (configuration not stated),0,6.5*,2,1,3,2,-1,0,
COCCN1C(=O)CCC1(C)C(=O)Nc1ccc2ccccc2c1 (configuration not stated),.,4,.,.,.,.,.,.,
O=C(c1ccccc1)N(CCN1CCOCC1)C1(C(=O)Nc2ccccc2)CCCCC1,0,8.5*,-6,4,12,-3,-1,0,
O=C(Nc1ccccc1)c1ccc(Nc2c([N+](=O)[O-])cc([N+](=O)[O-])c3ccccc23)cc1,3,6,6,-2,-78,2,.,.,
Cc1ccc(C(=O)O/N=C(\N)c2cccnc2)cc1[N+](=O)[O-],8,6.9*,9,0,0,-2,-1,-2,
COc1ccc(C(=O)Nc2ccnn2C2CCN(C(=O)c3cccnc3)CC2)cc1,7,1,10,1,0,-3,.,.,
CCC1(c2ccccc2)CN(C)C1=O (configuration not stated),.,0,.,.,.,.,.,.,
Cc1ccc(CS/C(Nc2ccccc2C)=C(\C#N)C(=O)NCc2ccco2)c(C)c1,26,26*,-20,2,-7,4,1,2,
COc1ccccc1C(=O)NCC1CCN(c2ccc(S(=O)(=O)N3CCOCC3)cc2)CC1,-15,22*,12,-2,6,1,13*,-1,
CC1CN(Cc2cc(=O)oc3cc(O)c(Cl)cc23)CC(C)O1 (configuration not stated),4,0,32,4,4,-4,.,.,
O=S(=O)(Cc1ccccc1)N1CCN(c2ncccn2)CC1,6,7.2*,1,0,5,-2,-1,0,
C=CCN(CC=C)C(=S)NC(=O)Cc1cccc2ccccc12,9,10*,20,2,6,-2,-2,-1,
CN(C)c1cccc2c1c(NC(=O)Nc1ccc(F)cc1F)nn2C,-4,1,5,0,-5,-1,.,.,
O=C(OCc1ccccc1C(F)(F)F)c1ccc(Br)c(S(=O)(=O)N2CCOCC2)c1,.,1,.,.,.,.,.,.,
Cc1ccc(NC(=O)CSc2nnc(-c3cccnc3)n2-c2ccc(C)cc2)cc1,8,11*,-3,2,2,-2,11*,-1,
Cc1cccc(CN2CCN(CCCc3ccccc3)CC2)c1,-12,.,-4,7,0,-2,.,.,
CN(Cc1ccc(C(C)(C)C)cc1)C(=O)C1CSC2(C)CCC(=O)N12 (configuration not stated),22,12*,.,.,0,4,-3,-1,
CC1(C)C(=O)OC(c2c(F)c(F)c(F)c(F)c2F)C2(CCCCC2)C1=O (configuration not stated),20,7.5*,10,-5,-6,0,-2,1,
CN(C)c1ccc(-c2csc(C(O)(c3ccccc3)C(F)(F)F)n2)cc1 (configuration not stated),.,-3,.,.,.,.,.,.,
COCCNC(=O)c1cc2c3ccccc3n(C)c2s1,1,31*,0,1,-3,-2,22*,-1,GFP quench dose=>68

# High-throughput results from PubChem BioAssay.
